In one assay the test system is Mus musculus. The assay is described as follows: (§1) Tested for anticonvulsant activity following intracerebroventricular administration against sound-induced clonic convulsions in DBA/2 mice. The format is functional. The procedure, abridged: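 Intracerebroventricular dosing in DBA/2 mice at several doses, 7–11 mice per drug. Mice were exposed to sound, and protection against clonic (audiogenic) seizures was scored. Values were derived from dose–response data with 95% confidence limits. Overt behaviour (ataxia) and rectal temperature were also monitored.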

Assay [1] in a line: as §1. The assay is classed as functional, Mus musculus. A digest of the protocol:
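Intracerebroventricular injection in DBA/2 mice, 7–11 mice per compound, several doses per compound. Read-out is protection against sound-induced (audiogenic) clonic seizures. Values carry 95% confidence limits. Overt behaviour (ataxia) and rectal temperature were also noted.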

The nature of assay [2]: Equipotent molar ratio relative to D-AP5 (1.0) on neonatal rat motoneurones. The format is functional.
Assay [3] is described as follows: Equipotent molar ratio relative to D-AP5 (1.0) on neonatal rat motoneurones. The format is functional. A digest of the protocol:
(§2)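 Isolated neonatal rat spinal cord in vitro, recording from motoneurones. Antagonist potency is given as an equipotent molar ratio against D-AP5, with D-AP5 set to 1.0.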

The nature of assay [4]: Equipotent molar ratio relative to D-AP5 (1.0) on neonatal rat motoneurones.; inactive. The assay is classed as functional. A digest of the protocol: as §2

Active and inactive are the calls of the source. The rule behind the calls is not given here.

On to `N[C@]1(C(=O)O)C[C@](C(=O)O)(C2CC2C(=O)O)C1` (some centres undefined), for which the ED50 in the assay with Mus musculus was found to be 0.089 µg; in assay [1], 0.36 nmol. The Ratio in assay [2] is recorded as 0.28.
For `N[C@]1(C(=O)O)C[C@@H](CCC(=O)O)C1`, the Ratio in assay [3] was found to be 7.9.
With `NC1(C(=O)O)CC([C@H](O)CP(=O)(O)O)C1` (some centres undefined), in assay [2], the Ratio is recorded as 1.
The same measure, in the same setting: as for `N[C@]1(C(=O)O)C[C@@H](CCP(=O)(O)O)C1`, the figure is 1.1; as for `NC1(C(=O)O)CC([C@@H](O)CP(=O)(O)O)C1` (some centres undefined), 0.39.
As to `N[C@]1(C(=O)O)C[C@H](CCC(=O)O)C1`, the Ratio in assay [3] is 1.8.
As for `N[C@]1(C(=O)O)C[C@@H](C(=O)CP(=O)(O)O)C1`, the Ratio in assay [2] is recorded as 4.2.
As to `N[C@]1(C(=O)O)C[C@@](C(=O)O)(C2CC2C(=O)O)C1` (some centres undefined), in assay [4], the Ratio result was “inactive”.
Consider `N[C@@H](CCCP(=O)(O)O)C(=O)O`, for which the Ratio in assay [3] is 1.
On to `N[C@]1(C(=O)O)C[C@H](C(=O)CP(=O)(O)O)C1`, for which the Ratio in assay [2] turned out to be 0.33.
Same read-out and setting: under `O=C(O)C1CN(CCCP(=O)(O)O)CCN1` (racemic) stands 0.2.
On the same count and under the same terms, as for `N[C@]1(C(=O)O)C[C@H](CCP(=O)(O)O)C1`, the figure is 0.32.

Source of the values: ChEMBL document CHEMBL1127789, “Synthesis, NMDA receptor antagonist activity, and anticonvulsant action of 1-aminocyclobutanecarboxylic acid derivatives” (1994).
